The results in this text go back to publication PMC3058531 (Biochemistry, 2010).

“Also recorded” adds a separate entry of the source. * marks the point of attachment. pNA = O=[N+]([O-])c1ccc(N*)cc1

Data set [1] addresses T1, Southampton norovirus 3C protease (SV3CP) (Southampton virus, UniProt Q04544). Nature of the data set: Chromogenic pNA peptide substrate cleavage, initial rates at 405 nm. As to conditions: compared with Ac-EFQLQ-pNA or other trial substrates; pH 8.5. It is filed as biochemical. The essentials: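 Recombinant SV3CP expressed in E. coli BL21(DE3) pLysS, self-excised from flanking sequences, purified by two cation-exchange steps. N-acetylated peptide-pNA substrates in DMSO, diluted into 100 mM Tris pH 8.5 with 5 mM β-mercaptoethanol (final substrate 0.1−3.0 mM, enzyme 0.1 mg/mL). A405 of samples read every 1 min for 10 min; initial rates gave KM, kcat and kcat/KM.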

Data set [2] addresses T1, Southampton norovirus 3C protease (SV3CP). Briefly: Mass spectrometry of the SV3CP-MAPI complex. It is filed as binding. The following applies: single major protein peak at 20045 Da.
The target is the same in data set [3]. The class given is biochemical. The following applies: preincubation with millimolar concentrations of the inhibitor prior to addition of substrate; within the dead time of the experiment.
Data set [4] can be described thus: Solubility of the inhibitor in protein buffer. It is filed as physicochemical. The following applies: 10% DMSO had to be included in the buffer.
Data set [5] has as its system Southampton norovirus 3C protease (SV3CP), Cys 139. Nature of the data set: X-ray structure of the SV3CP-MAPI complex. It is filed as binding. As to conditions: cocrystal at 1.7 Å resolution, PDB 2IPH; crystals at pH 8.5.

T1 sequence (Q04544 1100-1280 limits assumed): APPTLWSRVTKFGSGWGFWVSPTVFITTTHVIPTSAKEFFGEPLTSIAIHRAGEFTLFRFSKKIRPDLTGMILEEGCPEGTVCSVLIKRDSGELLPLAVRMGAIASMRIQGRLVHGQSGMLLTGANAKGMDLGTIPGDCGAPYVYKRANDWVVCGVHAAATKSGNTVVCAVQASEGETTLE

In the case of Ac-DEFQLQ-pNA, in data set [1], the “kcat/KM, kcat and KM comparison in words” value is listed as “had a kcat which was higher than that of Ac-EFQLQ-pNA although its proportionately higher KM meant that it was a slightly inferior substrate in terms of specificity constant”.

With Ac-EFQLQ-pNA, the “kcat/KM, kcat and KM comparison in words” value in data set [1] is on record as “had the highest kcat/KM ratio; also recorded: the best substrate in terms of specificity constant (kcat/KM ratio)”.

For acetyl-Glu-Phe-Gln-Leu-Gln-X [MAPI], in data set [2], the binding stoichiometry result was “one molecule of SV3CP plus one molecule of the inhibitor”. Also, the “time to irreversible inactivation of the enzyme” value in data set [3] is on record as below 30 s. In addition, the “solubility (in words)” value in data set [4] is on record as “essentially insoluble”. Besides, the covalent binding mode entry in data set [5] was “the active site thiol of Cys 139 is bound covalently to the C-terminal Michael-acceptor extension of the inhibitor MAPI”.
